In ChEMBL document CHEMBL1132319, “2,3-Dihydro-2-oxo-1H-benzimidazole-1-carboxamides with selective affinity for the 5-HT(4) receptor: synthesis and structure-affinity and structure-activity relationships of a new series of partial agonist and antagonist derivatives” (J Med Chem, 1999):

What was measured:
[1] = molecular target: T1, Serotonin 3 (5-HT3) receptor (Rattus norvegicus, UniProt P35563+Q9JJ16); assay: Inhibitory concentration against 5-hydroxytryptamine 3 receptor in rat entorhinal cortex using [3H]-LY 278584 as radioligand
T1 sequence (P35563 whole entry): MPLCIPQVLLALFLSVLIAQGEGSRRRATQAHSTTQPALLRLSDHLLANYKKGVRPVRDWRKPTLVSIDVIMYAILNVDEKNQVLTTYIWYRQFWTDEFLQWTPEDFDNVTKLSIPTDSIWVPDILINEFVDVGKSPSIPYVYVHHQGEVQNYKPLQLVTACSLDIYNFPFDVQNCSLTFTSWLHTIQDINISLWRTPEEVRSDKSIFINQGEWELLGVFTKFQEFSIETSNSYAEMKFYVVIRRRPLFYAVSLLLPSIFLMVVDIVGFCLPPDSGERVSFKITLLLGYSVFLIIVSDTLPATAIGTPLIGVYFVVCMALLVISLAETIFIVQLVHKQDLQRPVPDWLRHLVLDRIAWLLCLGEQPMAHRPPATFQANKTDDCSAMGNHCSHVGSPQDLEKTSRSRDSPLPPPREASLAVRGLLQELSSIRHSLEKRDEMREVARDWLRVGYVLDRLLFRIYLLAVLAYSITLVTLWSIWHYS
T1 sequence (Q9JJ16 whole entry): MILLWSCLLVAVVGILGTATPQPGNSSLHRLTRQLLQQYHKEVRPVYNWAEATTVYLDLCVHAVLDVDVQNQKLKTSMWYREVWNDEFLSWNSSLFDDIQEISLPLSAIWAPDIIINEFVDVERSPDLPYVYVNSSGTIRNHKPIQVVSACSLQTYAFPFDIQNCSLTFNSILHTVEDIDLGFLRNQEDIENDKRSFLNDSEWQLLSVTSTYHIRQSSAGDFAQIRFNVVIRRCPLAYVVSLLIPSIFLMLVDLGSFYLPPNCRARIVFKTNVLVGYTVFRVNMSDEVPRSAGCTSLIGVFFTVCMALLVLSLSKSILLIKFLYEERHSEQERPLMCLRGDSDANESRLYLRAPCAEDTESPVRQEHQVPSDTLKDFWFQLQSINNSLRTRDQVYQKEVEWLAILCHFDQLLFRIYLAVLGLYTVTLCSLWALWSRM
Summary of the method: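 Male Wistar rat entorhinal cortex membranes in 50 mM Tris-HCl with 5 mM CaCl2, 0.1% ascorbate and 10 μM pargyline (1:40 wt/vol, 500–600 μg protein), with 2 nM [3H]LY 278584. Nonspecific binding with 10 μM 5-HT.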

[2] = molecular target: T2, 5-hydroxytryptamine receptor 4 (Cavia porcellus, UniProt O70528); assay: Binding affinity against 5-hydroxytryptamine 4 receptor in guinea pig striatum using [3H]GR-113808 as radioligand
Summary of the method: (§1)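 Male Dunkin–Hartley guinea pig striatal membranes in 50 mM Hepes pH 7.4 (1:80 wt/vol, 800–900 μg protein) with 0.1 nM [3H]GR 113808. Nonspecific binding with 10 μM 5-HT. Incubated 30 min at 25 °C, then filtered on PEI-treated filters and counted by scintillation. 10–12 displacer concentrations; two experiments in triplicate; IC50 and Ki.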

[3] = molecular target: T2, 5-hydroxytryptamine receptor 4; assay: Displacement of [3H]GR-113808 from 5-hydroxytryptamine 4 receptor in guinea pig striatum; summary of the method: as §1
[4] = system: 5-HT4 receptor (Rattus norvegicus); assay: Agonistic activity against 5-hydroxytryptamine 4 receptor
[5] = system: 5-HT4 receptor (Rattus norvegicus); assay: Antagonistic activity against 5-hydroxytryptamine 4 receptor

T2 sequence (O70528 whole entry): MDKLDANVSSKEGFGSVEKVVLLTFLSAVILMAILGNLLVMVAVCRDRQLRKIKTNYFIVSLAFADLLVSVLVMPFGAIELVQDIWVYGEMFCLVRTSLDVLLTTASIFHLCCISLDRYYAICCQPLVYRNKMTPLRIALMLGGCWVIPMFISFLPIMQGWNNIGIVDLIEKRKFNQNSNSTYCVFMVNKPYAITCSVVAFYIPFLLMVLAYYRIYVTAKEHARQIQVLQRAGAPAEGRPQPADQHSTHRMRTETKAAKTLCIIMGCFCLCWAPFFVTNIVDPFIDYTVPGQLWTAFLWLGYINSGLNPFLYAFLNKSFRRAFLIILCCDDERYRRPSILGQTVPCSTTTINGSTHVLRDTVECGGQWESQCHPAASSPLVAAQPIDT

| SMILES | IC50 [1] [nM] | Ki [2] [nM] | IC50 [3] [nM] | Intrinsic activity [4] | pKb [5] | Ki [1] [nM] |
| --- | --- | --- | --- | --- | --- | --- |
| Cc1cccc2c1n(C(C)C)c(=O)n2C(=O)NCCN1CCN(C)CC1 | – | 216 | – | – | – | – |
| CC(C)n1c(=O)n(C(=O)NC2CC3CCC(C2)N3C)c2ccccc21 (centres undefined) | – | 63.9 | – | – | – | 0.5 |
| CC(C)n1c(=O)n(C(=O)NCN2CCN(C)CC2)c2ccccc21 | – | – | > 1000 | – | – | 309 |
| CC(C)n1c(=O)n(C(=O)NN2CCN(C)CC2)c2ccccc21 | – | – | > 1000 | < 0.3 | < 6 | 201 |
| CN1CCN(CCNC(=O)n2c(=O)n(Cc3ccccc3)c3ccccc32)CC1 | > 1000 | – | > 1000 | < 0.3 | < 6 | – |
| CC(C)n1c(=O)n(C(=O)NCCCN2CCN(C)CC2)c2ccccc21 | > 1000 | – | > 1000 | < 0.3 | < 6 | – |
| CCCCN1CCN(CCNC(=O)n2c(=O)n(C(C)C)c3ccccc32)CC1 | > 1000 | 38.9 | – | – | – | – |
| CCCC[N+]1(C)CCN(CCNC(=O)n2c(=O)n(C(C)C)c3ccccc32)CC1 | > 1000 | 66.3 | – | 0.93 | 6 | – |
| Cn1cc(C(=O)OCC2CCN(CCNS(C)(=O)=O)CC2)c2ccccc21 | > 1000 | 0.11 | – | – | – | – |
| CC(C)n1c(=O)n(C(=O)NCCN2CC[N+](C)(C)CC2)c2ccccc21 | > 1000 | 68.5 | – | 0.75 | < 6 | – |
| CCCCn1c(=O)n(C(=O)NCCN2CCN(C)CC2)c2ccccc21 | > 1000 | – | > 1000 | < 0.3 | < 6 | – |
| CC(C)N1CCN(CCNC(=O)n2c(=O)n(C3CC3)c3ccccc32)CC1 | > 1000 | 6.7 | – | – | – | – |
| CC(C)n1c(=O)n(C(=O)NCCN2CCN(C)CC2)c2cc(F)c([N+](=O)[O-])cc21 | > 1000 | – | > 1000 | – | – | – |
| CCn1c(=O)n(C(=O)NCCN2CCN(C)CC2)c2ccccc21 | > 1000 | 75.4 | – | < 0.3 | 6.79 | – |
| CN1CCN(CCNC(=O)n2c(=O)n(C3CC3)c3ccccc32)CC1 | > 1000 | 10.2 | – | – | – | – |
| CN1CCN(CCNC(=O)n2c(=O)n(C)c3ccccc32)CC1 | > 1000 | 306 | – | 0.42 | < 6 | – |
| CCCN1CCN(CCNC(=O)n2c(=O)n(CC)c3ccccc32)CC1 | > 1000 | 16.9 | – | – | – | – |
| C=CCn1c(=O)n(C(=O)NCCN2CCN(C)CC2)c2ccccc21 | > 1000 | – | > 1000 | 0.63 | < 6 | – |
| CC(C)n1c(=O)n(C(=O)NCCN2CCN(C)CC2)c2cc(F)ccc21 | > 1000 | 108 | – | 0.67 | 6.88 | – |
| COc1ccc2c(c1)n(C(=O)NCCN1CCN(C)CC1)c(=O)n2C(C)C | > 1000 | – | > 1000 | < 0.3 | < 6 | – |
| CCCCN1CCN(CCNC(=O)n2c(=O)n(C3CC3)c3ccccc32)CC1 | > 1000 | 13.3 | – | 0.46 | 7.51 | – |
| CC(C)N1CCN(CCNC(=O)n2c(=O)n(C(C)C)c3ccccc32)CC1 | > 1000 | 89.8 | – | – | – | – |
| CC(C)n1c(=O)n(C(=O)NCCN2CCN(Cc3ccc(F)cc3)CC2)c2ccccc21 | > 1000 | 262 | – | – | – | – |

Now from value to compound:

| IC50 [1] [nM] | Ki [2] [nM] | IC50 [3] [nM] | Intrinsic activity [4] | pKb [5] | Ki [1] [nM] | SMILES |
| --- | --- | --- | --- | --- | --- | --- |
| > 1000 | 375 | – | – | – | – | CC(C)n1c(=O)n(C(=O)NCCN2CCN(CCCOc3ccc(F)cc3)CC2)c2ccccc21 |
| > 1000 | – | 1000 | 0.35 | < 6 | – | CN1CCN(CCNC(=O)n2c(=O)[nH]c3ccccc32)CC1 |
| > 1000 | 17.9 | – | – | – | – | CCN1CCN(CCNC(=O)n2c(=O)n(CC)c3ccccc32)CC1 |
| > 1000 | 253 | – | 0.48 | < 6 | – | CCCn1c(=O)n(C(=O)NCCN2CCN(C)CC2)c2ccccc21 |
| > 1000 | 87.3 | – | 0.68 | 6.89 | – | CCCN1CCN(CCNC(=O)n2c(=O)n(C(C)C)c3ccccc32)CC1 |
| > 1000 | – | > 1000 | – | – | – | CN1CCN(CCNC(=O)n2c(=O)n(CCc3ccccc3)c3ccccc32)CC1 |
| > 1000 | 34.1 | – | < 0.3 | 7.73 | – | CCCCN1CCN(CCNC(=O)n2c(=O)n(CC)c3ccccc32)CC1 |
| > 1000 | – | > 1000 | 0.3 | < 6 | – | CC(C)n1c(=O)n(C(=O)NCCN2CCN(Cc3ccc4c(c3)OCO4)CC2)c2ccccc21 |
| > 1000 | 39.7 | – | 0.46 | 6.4 | – | CN1CCN(CCCNC(=O)n2c(=O)n(C3CC3)c3ccccc32)CC1 |
| > 1000 | 25.2 | – | – | – | – | CCn1c(=O)n(C(=O)NCCN2CCN(C(C)C)CC2)c2ccccc21 |
| > 1000 | – | > 1000 | 0.7 | < 6 | – | CC(C)n1c(=O)n(C(=O)NCCN2CCN(C)CC2)c2cc(Cl)ccc21 |
| > 1000 | 104 | – | 0.87 | 6.62 | – | CCN1CCN(CCNC(=O)n2c(=O)n(C(C)C)c3ccccc32)CC1 |
| > 1000 | 91.1 | – | 0.94 | < 6 | – | CC(C)n1c(=O)n(C(=O)NCCN2CCN(C)CC2)c2ccccc21 |
| > 1000 | 56.3 | – | < 0.3 | 6.28 | – | C=CC[N+]1(C)CCN(CCNC(=O)n2c(=O)n(C(C)C)c3ccccc32)CC1 |
| > 1000 | – | > 1000 | < 0.3 | < 6 | – | CC(C)n1c(=O)n(C(=O)NCCN2CCN(C)CC2)c2cc(F)c(N)cc21 |
| > 1000 | 8.2 | – | 0.41 | 7.46 | – | CCCN1CCN(CCNC(=O)n2c(=O)n(C3CC3)c3ccccc32)CC1 |
| > 1000 | 49.4 | – | 0.53 | 6.19 | – | CN1CCN(CNC(=O)n2c(=O)n(C3CC3)c3ccccc32)CC1 |
